Experiments:
Assay type in all cases: functional
[1] = tested on: MCF7; assay: Growth inhibition of human MCF7 cells
Procedure, shortened: (§1)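 NCI full human tumour cell panel covering leukemia, melanoma, lung, colon, renal, ovarian, breast, prostate and CNS subpanels. Five concentrations at 10-fold dilution were used: 10^-4, 10^-5, 10^-6, 10^-7 and 10^-8 M. GI50, the concentration giving 50% inhibition of net cell growth, was determined for each cell line.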

[2] = Growth inhibition of human NCI-50 cells; settings: NCI full human tumour cell panel; procedure, shortened: as §1
[3] = tested on: EKVX; assay: Growth inhibition of human EKVX cells; procedure, shortened: as §1
[4] = tested on: COLO 205; assay: Growth inhibition of human COLO205 cells; procedure, shortened: as §1
[5] = tested on: OVCAR-8; assay: Growth inhibition of human OVCAR8 cells; procedure, shortened: as §1
[6] = tested on: BT-549; assay: Growth inhibition of human BT549 cells; procedure, shortened: as §1
[7] = tested on: SF-268; assay: Antiproliferative activity against human SF268 cells at 100 uM after 48 hrs
[8] = tested on: M14; assay: Growth inhibition of human M14 cells; procedure, shortened: as §1
[9] = tested on: LOX IMVI; assay: Growth inhibition of human LOX IMVI cells; procedure, shortened: as §1
[10] = tested on: A549; assay: Growth inhibition of human A549 cells; procedure, shortened: as §1
[11] = tested on: MCF7; assay: Antiproliferative activity against human MCF7 cells at 100 uM after 48 hrs
[12] = tested on: NCI-H460; assay: Antiproliferative activity against human NCI-H460 cells at 100 uM after 48 hrs
[13] = tested on: SR; assay: Growth inhibition of human SR cells; procedure, shortened: as §1
[14] = tested on: NCI-H522; assay: Growth inhibition of human NCI-522 cells; procedure, shortened: as §1
[15] = tested on: MOLT-4; assay: Growth inhibition of human MOLT4 cells; procedure, shortened: as §1

Row | Structure (SMILES) | GI50 [2] [µM] | Activity [7] [%] | Activity [11] [%] | Activity [12] [%] | further results
1 | N#Cc1c2ccccc2c2nnc3ccccc3n12 | 33.9 | 95 | 26 | 21 | GI50 [1]: 14.1 µM; GI50 [3]: 12.6 µM; GI50 [4]: 9.33 µM; GI50 [5]: 11.2 µM; GI50 [6]: 12 µM; GI50 [8]: 14.8 µM; GI50 [9]: 6.46 µM; GI50 [10]: 13.5 µM
2 | Cc1cccc2nnc3c4ccccc4c(C#N)n3c12 |  | 88 | 69 | 50 | 
3 | Cc1cccc2c1nnc1c3ccccc3c(C#N)n21 |  | 105 | 72 | 118 | 
4 | COc1ccc2c(c1)nnc1c3ccccc3c(C#N)n21 |  | 104 | 63 | 86 | 
5 | Cc1cc2nnc3c4ccccc4c(C#N)n3c2cc1C |  | 76 | 76 | 48 | 
6 | N#Cc1c2ccccc2c2nnc3cc(Cl)c(Cl)cc3n12 | 49 | 68 | 80 | 17 | 
7 | N#Cc1c2ccccc2c2nnc3cc(Cl)ccc3n12 |  | 114 | 109 | 109 | 
8 | N#Cc1c2ccccc2c2nnc3ccc(Cl)cc3n12 |  | 86 | 51 | 61 | 
9 | N#Cc1c2ccccc2c2nnc3cc(C(F)(F)F)ccc3n12 | 53.7 | 82 | 65 | 6 | GI50 [1]: 10.7 µM
10 | N#Cc1c2ccccc2c2nnc3ccc(C(F)(F)F)cc3n12 | 34.7 | 96 | 83 | 8 | GI50 [13]: 214 nM; GI50 [3]: ≤ 0.01 µM; GI50 [14]: 17 µM; GI50 [15]: 10.5 µM

Source: ChEMBL document CHEMBL1144526, “Isoindolo[2,1-c]benzo[1,2,4]triazines: a new ring system with antiproliferative activity” (2007)
